Legend:
Assay type in all cases: functional
Rattus norvegicus [1] = assay: Effect on hemodynamic parameters in Sprague-Dawley rat heart assessed as dPdT max at 128 ug/kg/min (reference value: 4162 mmHg/s)
Rattus norvegicus [2] = assay: Effect on hemodynamic parameters in Sprague-Dawley rat heart assessed as end-systolic pressure at 64 ug/kg/min (reference value: 87.48 mmHg)
Rattus norvegicus [3] = assay: Effect on hemodynamic parameters in Sprague-Dawley rat heart assessed as heart rate at 128 ug/kg/min (reference value: 274 bpm)
Rattus norvegicus [4] = assay: Effect on hemodynamic parameters in Sprague-Dawley rat heart assessed as end-systolic pressure at 32 ug/kg/min (reference value: 87.48 mmHg)
Rattus norvegicus [5] = assay: Effect on hemodynamic parameters in Sprague-Dawley rat heart assessed as end-diastolic pressure at 128 ug/kg/min (reference value: 9.64 mmHg)
Rattus norvegicus [6] = assay: Effect on hemodynamic parameters in Sprague-Dawley rat heart assessed as dPdT min at 128 ug/kg/min (reference value: -4611 mmHg/s)
Rattus norvegicus [7] = assay: Effect on hemodynamic parameters in Sprague-Dawley rat heart assessed as dPdT min at 64 ug/kg/min (reference value: -4611 mmHg/s)
Rattus norvegicus [8] = assay: Effect on hemodynamic parameters in Sprague-Dawley rat heart assessed as end-systolic pressure at 16 ug/kg/min (reference value: 87.48 to 97.85 mmHg)
Rattus norvegicus [9] = assay: Positive inotropic activity in Sprague-Dawley rat heart assessed as left ventricular posterior wall thickness end diastole at 16 ug/kg/min for 3 mins by echocardiographic analysis (reference value: 0.88 to 1.54 mm)
Outline: (§1)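 Male Sprague-Dawley rats, seven weeks old, anaesthetised with 1.5 % isoflurane given by nosecone. Compound infused through the right internal jugular vein, used as a central venous line. Left ventricular dimensions measured by echocardiography.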

Rattus norvegicus [10] = assay: Positive inotropic activity in Sprague-Dawley rat heart assessed as heart rate at 8 ug/kg/min for 3 mins by echocardiographic analysis (reference value: 281 to 347 bpm)
Rattus norvegicus [11] = assay: Positive inotropic activity in Sprague-Dawley rat heart assessed as left ventricular posterior wall thickness end systole at 4 ug/kg/min for 3 mins by echocardiographic analysis (reference value: 2.07 to 2.46 mm); outline: as §1
Rattus norvegicus [12] = assay: Positive inotropic activity in Sprague-Dawley rat heart assessed as fractional shortening at 16 ug/kg/min for 3 mins by echocardiographic analysis (reference value: 38.60 to 55.81%)
Outline: (§2)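 Seven-week-old male Sprague-Dawley rats under 1.5 % isoflurane via nosecone. Drug given through a right internal jugular vein central line. Left ventricular fractional shortening and ejection fraction measured by echocardiography with and without sample, expressed as % increase.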

Rattus norvegicus [13] = assay: Effect on hemodynamic parameters in Sprague-Dawley rat heart assessed as heart rate at 32 ug/kg/min (reference value: 274 bpm)
Rattus norvegicus [14] = assay: Effect on hemodynamic parameters in Sprague-Dawley rat heart assessed as dPdT max at 32 ug/kg/min (reference value: 4162 mmHg/s)
Rattus norvegicus [15] = assay: Effect on hemodynamic parameters in Sprague-Dawley rat heart assessed as dPdT min at 32 ug/kg/min (reference value: -4611 mmHg/s)
Rattus norvegicus [16] = assay: Positive inotropic activity in Sprague-Dawley rat heart assessed as ejection fraction at 16 ug/kg/min for 3 mins by echocardiographic analysis (reference value: 67.16 to 85.81%); outline: as §2
Rattus norvegicus [17] = assay: Effect on hemodynamic parameters in Sprague-Dawley rat heart assessed as dPdT max at 64 ug/kg/min (reference value: 4162 mmHg/s)
Rattus norvegicus [18] = assay: Effect on hemodynamic parameters in Sprague-Dawley rat heart assessed as end-diastolic pressure at 64 ug/kg/min (reference value: 9.64 mmHg)
Rattus norvegicus [19] = assay: Effect on hemodynamic parameters in Sprague-Dawley rat heart assessed as dPdT max at 16 ug/kg/min (reference value: 4162 to 5214 mmHg/s)
Rattus norvegicus [20] = assay: Effect on hemodynamic parameters in Sprague-Dawley rat heart assessed as heart rate at 64 ug/kg/min (reference value: 274 bpm)
Rattus norvegicus [21] = assay: Effect on hemodynamic parameters in Sprague-Dawley rat heart assessed as end-diastolic pressure at 32 ug/kg/min (reference value: 9.64 mmHg)
Rattus norvegicus [22] = assay: Effect on hemodynamic parameters in Sprague-Dawley rat heart assessed as end-systolic pressure at 128 ug/kg/min (reference value: 87.48 mmHg)
Rattus norvegicus [23] = assay: Effect on hemodynamic parameters in Sprague-Dawley rat heart assessed as end-systolic pressure at 2 ug/kg/min (reference value: 97.85 mmHg)
Rattus norvegicus [24] = assay: Effect on hemodynamic parameters in Sprague-Dawley rat heart assessed as heart rate at 4 ug/kg/min (reference value: 260 to 322 bpm)
Rattus norvegicus [25] = assay: Effect on hemodynamic parameters in Sprague-Dawley rat heart assessed as end-diastolic pressure at 2 ug/kg/min (reference value: 7.68 mmHg)
Rattus norvegicus [26] = assay: Effect on hemodynamic parameters in Sprague-Dawley rat heart assessed as dPdT max at 2 ug/kg/min (reference value: 5214 mmHg/s)
Rattus norvegicus [27] = assay: Effect on hemodynamic parameters in Sprague-Dawley rat heart assessed as dPdT max at 4 ug/kg/min (reference value: 4985 to 5214 mmHg/s)
Rattus norvegicus [28] = assay: Effect on hemodynamic parameters in Sprague-Dawley rat heart assessed as end-diastolic pressure at 4 ug/kg/min (reference value: 7.68 to 9.83 mmHg)
Rattus norvegicus [29] = assay: Effect on hemodynamic parameters in Sprague-Dawley rat heart assessed as end-systolic pressure at 4 ug/kg/min (reference value: 94.65 to 97.85 mmHg)
Rattus norvegicus [30] = assay: Effect on hemodynamic parameters in Sprague-Dawley rat heart assessed as dPdT min at 2 ug/kg/min (reference value: -5462 mmHg/s)
Rattus norvegicus [31] = assay: Effect on hemodynamic parameters in Sprague-Dawley rat heart assessed as dPdT min at 4 ug/kg/min (reference value: -5462 to -4898 mmHg/s)
Rattus norvegicus [32] = assay: Effect on hemodynamic parameters in Sprague-Dawley rat heart assessed as heart rate at 2 ug/kg/min (reference value: 322 bpm)

O=C(NCCCc1ccccc1)NCc1ccccc1
Activity (Rattus norvegicus [1]): 6146 mmHg/s
Activity (Rattus norvegicus [2]): 108.41 mmHg
Activity (Rattus norvegicus [3]): 284 bpm
Activity (Rattus norvegicus [4]): 95.74 mmHg
Activity (Rattus norvegicus [5]): 24.12 mmHg
Activity (Rattus norvegicus [6]): -6346 mmHg/s
Activity (Rattus norvegicus [7]): -6138 mmHg/s
Activity (Rattus norvegicus [8]): 94.26 mmHg
Activity (Rattus norvegicus [9]): 1.71 mm
Activity (Rattus norvegicus [10]): 412 bpm
Activity (Rattus norvegicus [11]): 2.24 mm
Activity (Rattus norvegicus [12]): 71.65%
Activity (Rattus norvegicus [13]): 268 bpm
Activity (Rattus norvegicus [14]): 4744 mmHg/s
Activity (Rattus norvegicus [15]): -5375 mmHg/s
Activity (Rattus norvegicus [16]): 95.44%
Activity (Rattus norvegicus [17]): 5382 mmHg/s
Activity (Rattus norvegicus [18]): 16.85 mmHg
Activity (Rattus norvegicus [19]): 4740 mmHg/s
Activity (Rattus norvegicus [20]): 277 bpm
Activity (Rattus norvegicus [21]): 12.26 mmHg
Activity (Rattus norvegicus [22]): 113.24 mmHg

COC(=O)N1CCN(Cc2cccc(NC(=O)Nc3ccc(C)nc3)c2F)CC1 [OMECAMTIV MECARBIL]
Activity (Rattus norvegicus [23]): 109.76 mmHg
Activity (Rattus norvegicus [24]): 326 bpm
Activity (Rattus norvegicus [25]): 7.65 mmHg
Activity (Rattus norvegicus [8]): 108.91 mmHg
Activity (Rattus norvegicus [9]): 1.36 mm
Activity (Rattus norvegicus [10]): 370 bpm
Activity (Rattus norvegicus [11]): 2.81 mm
Activity (Rattus norvegicus [12]): 60.81%
Activity (Rattus norvegicus [26]): 6320 mmHg/s
Activity (Rattus norvegicus [16]): 89.17%
Activity (Rattus norvegicus [19]): 6867 mmHg/s
Activity (Rattus norvegicus [27]): 6645 mmHg/s
Activity (Rattus norvegicus [28]): 7 mmHg
Activity (Rattus norvegicus [29]): 108.85 mmHg
Activity (Rattus norvegicus [30]): -6628 mmHg/s
Activity (Rattus norvegicus [31]): -6516 mmHg/s
Activity (Rattus norvegicus [32]): 322 bpm

From ChEMBL document CHEMBL4033651, “Exploration of flexible phenylpropylurea scaffold as novel cardiac myosin activators for the treatment of systolic heart failure” (Eur J Med Chem, 2017)
